Calls of active or inactive are those of the source. Unless noted, no stated cut-off is given here; in the data, active means inhibition above about 31%; inactive means the rest.

The nature of assay [1]: HUVEC growth inhibition – cell-based, human, primary screen (AID 575;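 active means viability at or below 30% in both replicate assays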;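 further: 100% = median of untreated cell wells with 0.1% DMSO on each plate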). Conditions: HUVEC proliferation, CellTiter-Glo luminescence, 72 h; at 10 µM; stronger effect = lower value. In short, it runs like this:
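system = HUVEC primary cells | amount = 1250 cells/well | buffer or medium = supplemented EBM, 2% fetal bovine serum | dosing = single-point 10 µM, DMSO 0.1% final | times = 72 h compound incubation | detection = CTG luminescence | read-out = % viability relative to median vehicle-well signal on each plate | control set = vehicle and MePR control wells | format = collagen-coated 384-well format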
In general terms: Cellular ATP, detected with luciferase, serves as a proxy for viable cell number.

Assay [2] in a line: growth inhibitors of H69AR lung tumor, primary screen, human, duplicate replicates (AID 580;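 active means viability at or under a set limit in both replicates, limit being median viability minus 3 SD, cut at about 48% in these data, passing the limit was not always enough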;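 further: 100% = mean luminescence of untreated wells and 0% = no signal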). As to conditions: H69AR lung tumor cells viability, ATP luminescence, 72 h; at 10 µM; stronger effect = lower value.
Assay [3] can be described thus: reversal of MRP1-mediated doxorubicin resistance, pilot screen, H69AR cells, doxorubicin co-treatment (AID 601;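 active means viability loss from added drug above about 55%, and viability with drug at most 40%, in both replicates, limit read from the data, passing the limit was not always enough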). As to conditions: CellTiter-Glo, 72 h, at 10 µM; for differential viability (reversal): stronger effect = higher value.
Assay [4] is described as follows: 384-well plate pilot, post-Golgi transport modulator project, inhibition of yeast transport mutant growth (AID 636). As to conditions: absorbance 615 nm, about 18 h, stronger effect = higher value.
The nature of assay [5]: growth suppression of yeast trafficking mutant, preliminary HTS, modulators of trafficking downstream of Golgi apparatus project, 1536-format plate, OD 615 nm (AID 637; in the data active means inhibition above about 30%). Conditions: yeast transport mutant growth, absorbance 615 nm, 18 h; stronger effect = higher value.
The nature of assay [6]: SK-BR-3 cell growth inhibitors, pilot screen, 24 h, human (AID 572;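 active means viability at or below 10% of carrier control in both of two separate runs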;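 further: compound exposure lasted between 18 and 24 h rather than exactly 24 h; 100% = carrier-treated control wells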). Conditions: SK-BR-3 viability, CellTiter-Glo luminescence, at 10 µM, stronger effect = lower value.
The mark [7] stands for this setting: H69AR cells + 2 uM doxorubicin, measured here: viability with 2 uM doxorubicin, stronger effect = lower value.
[8] abbreviates: H69AR cells, compound alone cytotoxicity.

A word on the viability: it is a read-out of living cells in per cent, often relative to untreated cells. Broadly, the inhibition is the change of the read-out against control, counted positive when it falls. As to `COCCn1c(N)c(C(=O)Nc2sc3c(c2C(=O)OC)CCCC3)c2nc3ccccc3nc21`, the viability in assay [1] is 82.6% (inactive); in assay [2], 92.3% (inactive); in assay [3] (setting [7]) it was 92.7%; in assay [3] (setting [8]) it was 92.3%. For the same molecule, the differential viability (reversal) in assay [3] (H69AR cells + 2 uM doxorubicin) is -0.35% (inactive). The values for the inhibition in assay [4] and in assay [5] were -4.42% (inactive) and 3.65% (inactive), respectively.

Consider `CCc1ccc(NC(=O)c2cc(-c3ccco3)on2)cc1`, for which the viability is 75.1% (inactive) in assay [1], 91.3% (inactive) in assay [2], 108% in assay [3] (setting [7]) and 91.3% in assay [3] (setting [8]). Moreover, the differential viability (reversal) in assay [3] (H69AR cells + 2 uM doxorubicin) was -16.3% (inactive). For the same molecule, the inhibition in assay [4] was -1.45% (inactive); in assay [5] it was -4.6% (inactive).

In the case of `CC1(C)CC(=O)c2c(O)cc(O)cc2O1`, the viability in assay [1] is 107% (inactive); in assay [2], 99.7% (inactive); in assay [3] (setting [7]), 84.3%; in assay [3] (setting [8]), 99.7%. In addition, the differential viability (reversal) in assay [3] (H69AR cells + 2 uM doxorubicin) is 15.4% (inactive). The inhibition is -8.42% (inactive) in assay [4] and -1.43% (inactive) in assay [5].

`O=C1CNCc2[nH]c3ccccc3c2N1c1ccccc1`: the viability in assay [1] was 94.2% (inactive); in assay [2], 94.8% (inactive); in assay [3] (setting [7]), 96%; in assay [3] (setting [8]), 94.8%. In addition, the differential viability (reversal) in assay [3] (H69AR cells + 2 uM doxorubicin) is -1.22% (inactive). Moreover, the inhibition in assay [4] was -3.95% (inactive); in assay [5], 1.27% (inactive).

On to `O=C(CNCCC1=CCCCC1)Nc1ccccc1N1CCCCC1`, for which the viability in assay [6] is 102% (inactive); in assay [3] (setting [7]), 66.9%; in assay [3] (setting [8]), 61.6%. The differential viability (reversal) in assay [3] (H69AR cells + 2 uM doxorubicin) is -5.31% (inactive). Also, the inhibition in assay [4] was -1.08% (inactive); in assay [5], 6.51% (inactive).

For the origin of these results see PubChem BioAssay.
